# TCR CD3 inh: blocks the human TCR-CD3 interaction; TAMRA-labeled TCR probe fluorescence, biochemical; 360,000 compounds, 0.37% hits; inhibition, % at 9.4 µM; AID 651800; in the data active = inhibition above about 19%;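 note: recombinant mutant TCR 2C K166C tagged with TAMRA read by polarization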
# Tn6 DDE FP: DD(E)-Tn6 binding inhibition, primary FP screen; P02675; Fibrin DD(E) TRITC-Tn6 fluorescence polarization displacement; inhibition, % at 8.3 µM; 370,000 compounds, 0.21% hits;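 active = inhibition above a per-campaign cutoff: mean of compounds within control limits plus 3 SD, cut at about 15% in these data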
# DDE Tn7 FP inh: disrupts Tn7 cyclic peptide binding to fibrin D-Dimer-E complex; inhibition, % at 8.3 µM; 370,000 compounds, 0.13% hits; P02675; AID 720508; FP displacement of FITC-Tn7 peptide from fibrin DD(E); 0% = median of compound wells per plate;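 active = inhibition above the mean of compounds falling within the control limits plus 3 SD of them, cut at about 14% in these data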
#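 Test system – human fibrin DD(E) · Times – 10 min preincubation, 3 h with tracer, room temperature · Detection – fluorescence polarization of the labelled Tn7 tracer · Measure – percent inhibition normalized to high-control wells · Benchmarks – high control wells with 10 µM unlabelled Aha-Tn7 peptide (full inhibition) · Repeats – singlicate testing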
# SIAE primary: inhibitors of human sialic acid acetylesterase SIAE | Q9HAT2 | SIAE FP-Rh probe binding, fluorescence polarization | inhibition, % at 9.66 µM | 370,000 compounds, 0.69% hits | AID 1053197;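 active = inhibition above a cutoff: mean of compounds within the control limits plus 3 SD of those, cut at about 17% in these data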
# HTRA1 inh: HTRA1 (human) protease inhibition; Q92743; recombinant HTRA1, FP-rhodamine activity-based probe, fluorescence polarization; inhibition, % at 5.96 µM; 340,000 compounds, 0.5% hits; in the data active = inhibition above about 36%
# Target sequence (Q92743 whole entry, looked up): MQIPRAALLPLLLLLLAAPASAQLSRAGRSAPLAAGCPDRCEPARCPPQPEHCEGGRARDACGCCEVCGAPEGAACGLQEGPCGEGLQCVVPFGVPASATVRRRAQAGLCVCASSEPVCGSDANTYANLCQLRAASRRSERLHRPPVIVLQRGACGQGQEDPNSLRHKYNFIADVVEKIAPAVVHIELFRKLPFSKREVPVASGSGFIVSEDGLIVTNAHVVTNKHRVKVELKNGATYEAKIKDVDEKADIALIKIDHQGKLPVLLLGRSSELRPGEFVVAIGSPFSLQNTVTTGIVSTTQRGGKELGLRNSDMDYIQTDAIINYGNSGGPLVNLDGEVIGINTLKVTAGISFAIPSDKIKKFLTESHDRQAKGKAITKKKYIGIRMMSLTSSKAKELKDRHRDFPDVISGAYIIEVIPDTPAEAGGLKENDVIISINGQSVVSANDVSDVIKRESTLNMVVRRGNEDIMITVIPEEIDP
# ABHD4 inh: ABHD4 (mouse) inhibition, primary FP screen | inhibition, % at 8.92 µM | purified mABHD4, FP-Rh probe fluorescence polarization | Q8VD66 | 370,000 compounds, 0.54% hits;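 active = inhibition exceeding the mean over every tested compound plus 3 SD, cut at about 30% in these data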
#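 Assay system: Wild-type mouse ABHD4 protein | Medium: HEPES pH 7.0 buffer, 150 mM NaCl, 0.01% Pluronic F-127 | Incubation: Enzyme–compound pre-incubation 45 min, then probe 60 min, both 25 °C | Technique: Fluorescence polarization with parallel and perpendicular emission, 525/598 nm | Evaluation: % inhibition of FP-Rh probe binding versus controls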
# ABHD4 confirm: confirmation of mouse ABHD4 inhibitors. shares compounds with ABHD4 inh. purified mABHD4, FP-Rh probe fluorescence polarization. inhibition, % at 8.92 µM. 1,800 compounds, 55% hits. AID 720658;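 active = mean inhibition across replicates above the hit cutoff set in the primary screen, cut at about 30% in these data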
# SIAE confirm: human SIAE inhibition, confirmation; shares compounds with SIAE primary; AID 1117263; inhibition, % at 9.66 µM; SIAE FP-Rh activity-based probe, fluorescence polarization; 2,300 compounds, 13% hits;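 active = mean inhibition of the replicates above the hit cutoff set in the primary screen, cut at about 17% in these data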;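 note: inhibitors lower polarization as more probe stays unbound to SIAE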
# Numbers stand for hits; . = inactive; / = not tested or not shown; ! = not active in a repeat. Sampled rows, rich in hits. Any-hit rate of the full collection: about 1.8%.
SMILES,TCR CD3 inh,Tn6 DDE FP,DDE Tn7 FP inh,SIAE primary,HTRA1 inh,ABHD4 inh,SIAE confirm,others
CC(=O)NC12CC3CC(C1)CC(C(=O)N1CCN(S(=O)(=O)c4ccc(C(C)C)cc4)CC1)(C3)C2,.,.,.,.,.,.,/,
COc1ccc(/C=C2\CC3(OC(=O)c4cccc(F)c4)CCCN2C3)cc1 (stereo not drawn),/,.,.,.,/,.,/,
Cc1nonc1C(=O)N/N=C/c1ccc(O)c(O)c1,.,.,.,.,.,.,/,
O=[N+]([O-])c1cccc(N/N=C/c2ccc(N3CCOCC3)cc2)c1,.,.,.,18,.,.,.,
O=C(O)CNc1ccccc1C(=O)O,.,.,.,38,.,.,.,
Clc1ccc2c(N/N=C/c3cccc(Br)c3)ccnc2c1,.,.,.,27,.,32,35,ABHD4 confirm=31
Cc1[nH]n(-c2ccc(Br)cc2)c(=O)c1/C=N/NC(=O)c1ccccc1,.,.,.,17,.,.,.,
O=C(CSc1nnc(-c2ccccc2)n1-c1ccc(Cl)cc1)Nc1ccccc1-c1ccccc1,/,.,.,.,/,.,/,
C=C1CCC[C@]2(C)C[C@H]3OC(=O)C(CNCCN(CC)CC)[C@H]3CC12 (stereo partly drawn),.,.,.,21.8,.,.,.,
O=S1(=O)c2ccc(N3CCN(Cc4ccccc4F)CC3)cc2Oc2ccccc2CN1Cc1cn(Cc2cccc(C(F)(F)F)c2)nn1,/,.,.,.,/,.,/,
COC(=O)C1=C(C)N(C)C(=NCc2cccc(C(F)(F)F)c2)NC1c1cccc(Cl)c1 (stereo not drawn),.,.,.,.,/,.,/,
CCOC(=O)c1csc(NC(=O)C2CCCN(S(=O)(=O)c3cccs3)C2)n1 (stereo not drawn),/,.,.,.,/,.,/,
Nc1ccc2ccc(O)cc2c1,.,.,.,19,.,40,.,ABHD4 confirm=33
CCN(CC)c1ccc(C2Nc3cccc4cccc(c34)N2)c(O)c1,.,.,.,.,.,.,/,
c1ccc([C@H]2CNCCN2CCc2cccc3ccccc23)cc1,.,.,.,23.0,.,.,.,
CCOC(=O)N1CCN(C(=O)C[C@H]2C[C@@]3(C(=O)OC)C(=C[C@H](C4CCCC4)O[C@@H]3C)N(Cc3cccc4ccccc34)C2=O)CC1,/,.,.,.,/,.,/,
CC1CN(S(=O)(=O)c2ccc(C(=O)NC3CCCCC3)cc2)CC(C)O1 (stereo not drawn),.,.,.,18.2,.,.,.,
O=C(Cc1cn(Cc2ccccc2)c2ccccc12)Nc1ccc(Nc2cccnc2)c(Br)c1,.,.,.,18,/,.,.,
COc1ccc(/C=N/NC(=O)c2cc3c(OC)ccc(OC)c3[nH]2)cc1O,.,.,.,24,.,33,.,ABHD4 confirm=47
CC(C)NS(=O)(=O)c1ccc(CCC(=O)Nc2ccc3c(c2)OCCO3)cc1,.,.,.,.,.,.,/,
Cc1ccc(N(C)C)cc1,.,.,.,.,/,.,/,
CC(C)C[C@H]1COc2cccc(F)c2S(=O)(=O)N1Cc1cn(Cc2ccc(C(F)(F)F)cc2)nn1,/,.,.,.,/,.,/,
Cc1cc(OCC(C)CN2CCC(C(O)(c3ccccc3)c3ccccc3)CC2)ccc1Br (stereo not drawn),/,.,.,.,/,.,/,
C=CCn1c(O)c(C2=c3ccccc3=NC2=O)sc1=Nc1ccc(O)cc1,.,.,.,21,.,35,.,ABHD4 confirm=73
Cc1ccc(C(=O)C=Cc2cccc(C)c2)cc1,.,.,.,.,.,.,/,
SMILES,TCR CD3 inh,Tn6 DDE FP,DDE Tn7 FP inh,SIAE primary,HTRA1 inh,ABHD4 inh,SIAE confirm,others
CC(NCc1ccco1)C(=O)N1CCN(c2ccc(F)cc2)CC1 (stereo not drawn),/,.,.,.,/,.,/,
O=C(NN=C/C=C/c1ccco1)c1cc(-c2ccc(Cl)cc2)n[nH]1,/,.,.,.,/,.,/,
Cc1ccc(-c2cc(C(=O)NN=Cc3cccc4ccccc34)[nH]n2)cc1C,/,.,.,.,/,.,/,
Cc1ccc(S(=O)(=O)N(C(=O)c2ccco2)c2cc3sc(=O)oc3c3ccccc23)cc1,.,.,.,34,.,50,.,ABHD4 confirm=.
Cc1cc(C(F)F)n2ncc(C(=O)NCc3ccccc3F)c2n1,.,.,.,.,.,.,/,
COC(=O)[C@]12C[C@H](CC(=O)NCCc3ccccc3OC)C(=O)N(Cc3ccc(Cl)cc3Cl)C1=C[C@H](COCc1ccccc1)O[C@@H]2C,/,.,.,.,/,.,/,
Cc1[nH]nc2c1C(c1ccc(Br)cc1)N(Cc1ccccc1)C2=O (stereo not drawn),.,.,.,.,/,.,/,
CNC(=S)N/N=C/c1c(C(=O)OC)cnn1-c1ccc(Cl)cc1,/,.,.,.,/,.,/,
CCCOc1ccc2c(c1)C(=NN=C(N)N)c1cc(OCCC)ccc1-2,.,.,.,18,.,38,.,ABHD4 confirm=51
Nc1ccn([C@@H]2O[C@H](C(=O)NCc3ccc4c(c3)OCO4)[C@@H](O)[C@H]2O)c(=O)n1,.,.,.,51.7,/,.,49.5,
CN(C)[C@H]1CCN(c2cccc3c2S(=O)(=O)N2CC[C@@H](C2)O3)C1,/,.,.,.,/,.,/,
C[C@@H](c1ccccc1)N1C[C@@H](COCc2ccccc2)Oc2cc(N3CC[C@@H](N(C)C)C3)ccc2S1(=O)=O,.,.,.,18,/,.,.,
CC(C)(C)OC(=O)NCc1cc(F)ccc1/C=C/S(=O)(=O)NCc1ccc(F)cc1,/,.,.,.,/,.,/,
CCCCNC(=O)NS(=O)(=O)c1ccc(NC(=O)CSc2nnc(-c3ccc(Cl)cc3)n2N)cc1,/,.,.,.,/,.,/,
Cc1cc[n+](-c2[nH]c(=O)sc2/C=N/NC([S-])=Nc2ccccc2)cc1C,.,.,.,19,.,31,.,ABHD4 confirm=.
Cc1[nH]c2ccccc2c1N=Nc1ccccc1C(=O)O,.,.,.,34,.,56,.,ABHD4 confirm=69
Cc1ccc(/C=N/Nc2cccc3cccnc23)c(O)c1,.,.,.,.,.,.,/,
CC(=O)N1CCC2(CC1)C/C(=N\NC(=S)Nc1ccccc1F)c1cc(O)ccc1O2,.,.,.,.,.,.,/,
CCOc1ccc(S(=O)(=O)N(C(=O)c2ccco2)c2cc3sc(=O)oc3c3ccccc23)cc1,.,.,.,18,.,42,.,ABHD4 confirm=.
O=C(Nc1ccc(-c2csc(Nc3ccccc3)n2)cc1)c1cc([N+](=O)[O-])cc(C(F)(F)F)c1,.,.,.,40,.,.,20,
CCn1nc([N+](=O)[O-])c(C(C#N)c2nc3ccccc3n2C)c(Cl)c1=O (stereo not drawn),.,.,.,.,.,.,/,
CCCCNc1c(-c2ccc(OC)c(SC(C)CC)c2)nc2cc(C)ccn12 (stereo not drawn),.,.,.,18!,.,44,.,ABHD4 confirm=65
